Test [1] concerns the target 72 kDa type IV collagenase (Homo sapiens, UniProt P08253). Nature of the test: Inhibition of MMP2. The essentials:
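Incubated with compound at 1 to 5000 nM. Started with a fluorogenic quenched peptide substrate (1–10 nM). Initial hydrolysis rate, with (Vi) and without (Vo) compound, was followed by fluorescence.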

Test [2] concerns the target Matrix metalloproteinase-14 (Homo sapiens, UniProt P50281). Description: Inhibition of MMP14.
Test [3] addresses Matrix metalloproteinase-9 (Homo sapiens, UniProt P14780). Nature of the test: Inhibition of MMP9.
Another test concerns the target T1, Interstitial collagenase (Homo sapiens, UniProt P03956).
T1 sequence (P03956 whole entry): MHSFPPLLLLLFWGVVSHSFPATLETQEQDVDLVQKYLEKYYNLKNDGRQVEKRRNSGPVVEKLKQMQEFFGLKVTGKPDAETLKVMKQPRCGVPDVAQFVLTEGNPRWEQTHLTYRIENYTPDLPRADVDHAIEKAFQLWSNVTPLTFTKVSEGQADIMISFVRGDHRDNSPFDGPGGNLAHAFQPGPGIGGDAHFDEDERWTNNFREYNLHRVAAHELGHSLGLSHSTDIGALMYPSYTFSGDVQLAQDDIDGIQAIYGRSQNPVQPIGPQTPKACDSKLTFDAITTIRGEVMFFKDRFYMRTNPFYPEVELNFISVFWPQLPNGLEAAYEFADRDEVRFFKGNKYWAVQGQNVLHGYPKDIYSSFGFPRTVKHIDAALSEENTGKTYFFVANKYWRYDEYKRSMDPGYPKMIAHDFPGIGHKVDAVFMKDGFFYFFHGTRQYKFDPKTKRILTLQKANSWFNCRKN
Description: Inhibition of MMP1.

The target in the next test is Stromelysin-1 (Homo sapiens, UniProt P08254). Nature of the test: Inhibition of MMP3.
For the next test, the target named is Neutrophil collagenase (Homo sapiens, UniProt P22894). Nature of the test: Inhibition of MMP8. The essentials:
(§1)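 Human recombinant pro-enzymes, freshly activated with p-aminophenylmercuric acetate at 37 °C for 2 h. Used at 0.6 nM for MMP-13 and 3.8 nM for MMP-8. Incubated with compound from 1 to 5000 nM. Assay began with addition of a fluorogenic substrate (1–10 nM). Initial rates of peptide cleavage were measured fluorimetrically, with (Vi) and without (Vo) compound.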

Another test concerns the target Collagenase 3 (Homo sapiens, UniProt P45452). Description: Inhibition of MMP13. The essentials:
as §1

Sequence of Stromelysin-1 (P08254 whole entry): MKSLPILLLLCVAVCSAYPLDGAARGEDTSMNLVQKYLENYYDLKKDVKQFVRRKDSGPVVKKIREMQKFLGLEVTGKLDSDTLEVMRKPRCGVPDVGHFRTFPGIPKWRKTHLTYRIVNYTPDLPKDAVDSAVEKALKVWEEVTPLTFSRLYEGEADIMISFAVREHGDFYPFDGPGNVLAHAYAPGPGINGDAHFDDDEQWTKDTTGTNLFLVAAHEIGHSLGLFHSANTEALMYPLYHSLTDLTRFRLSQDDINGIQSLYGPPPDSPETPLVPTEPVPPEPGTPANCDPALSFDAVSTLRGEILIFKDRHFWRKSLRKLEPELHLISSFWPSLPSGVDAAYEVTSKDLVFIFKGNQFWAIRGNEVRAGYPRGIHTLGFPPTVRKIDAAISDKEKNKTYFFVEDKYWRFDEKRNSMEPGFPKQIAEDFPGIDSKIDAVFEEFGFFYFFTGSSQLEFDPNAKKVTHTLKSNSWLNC
Sequence of 72 kDa type IV collagenase (P08253 whole entry): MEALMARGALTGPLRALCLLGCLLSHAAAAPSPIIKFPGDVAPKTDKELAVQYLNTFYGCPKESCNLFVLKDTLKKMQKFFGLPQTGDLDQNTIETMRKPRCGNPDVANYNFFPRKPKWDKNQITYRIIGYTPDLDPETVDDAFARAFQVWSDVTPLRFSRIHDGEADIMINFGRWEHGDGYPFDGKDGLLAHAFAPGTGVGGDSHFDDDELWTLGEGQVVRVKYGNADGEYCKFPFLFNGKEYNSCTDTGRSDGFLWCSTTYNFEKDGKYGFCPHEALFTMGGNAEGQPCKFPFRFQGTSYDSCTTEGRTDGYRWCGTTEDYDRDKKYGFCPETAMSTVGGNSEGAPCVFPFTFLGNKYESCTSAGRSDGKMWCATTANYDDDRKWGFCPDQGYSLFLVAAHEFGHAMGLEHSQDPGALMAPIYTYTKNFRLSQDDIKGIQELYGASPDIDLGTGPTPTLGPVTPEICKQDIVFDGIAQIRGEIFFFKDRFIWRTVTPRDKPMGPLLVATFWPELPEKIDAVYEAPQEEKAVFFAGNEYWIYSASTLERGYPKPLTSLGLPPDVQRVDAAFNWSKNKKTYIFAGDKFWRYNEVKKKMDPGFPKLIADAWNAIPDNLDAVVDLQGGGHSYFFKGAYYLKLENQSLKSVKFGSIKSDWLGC
Sequence of Matrix metalloproteinase-9 (P14780 whole entry): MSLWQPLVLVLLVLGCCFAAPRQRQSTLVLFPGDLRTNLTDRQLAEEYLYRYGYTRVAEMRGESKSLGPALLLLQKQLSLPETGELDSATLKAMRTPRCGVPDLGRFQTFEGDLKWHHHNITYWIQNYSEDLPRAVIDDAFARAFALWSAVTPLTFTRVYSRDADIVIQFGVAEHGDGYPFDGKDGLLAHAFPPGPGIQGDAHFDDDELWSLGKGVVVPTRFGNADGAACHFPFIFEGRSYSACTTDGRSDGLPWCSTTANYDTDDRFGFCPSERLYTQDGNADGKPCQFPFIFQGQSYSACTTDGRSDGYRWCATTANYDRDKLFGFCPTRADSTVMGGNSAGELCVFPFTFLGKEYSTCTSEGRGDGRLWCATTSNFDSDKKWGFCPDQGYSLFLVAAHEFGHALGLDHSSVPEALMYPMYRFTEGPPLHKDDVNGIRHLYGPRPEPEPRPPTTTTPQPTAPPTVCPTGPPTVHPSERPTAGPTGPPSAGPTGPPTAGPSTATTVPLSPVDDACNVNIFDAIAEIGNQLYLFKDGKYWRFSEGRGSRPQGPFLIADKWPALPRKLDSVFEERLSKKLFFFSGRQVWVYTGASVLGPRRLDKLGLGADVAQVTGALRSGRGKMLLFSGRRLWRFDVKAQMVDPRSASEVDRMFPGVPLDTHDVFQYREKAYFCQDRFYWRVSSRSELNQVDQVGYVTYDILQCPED
Sequence of Neutrophil collagenase (P22894 whole entry): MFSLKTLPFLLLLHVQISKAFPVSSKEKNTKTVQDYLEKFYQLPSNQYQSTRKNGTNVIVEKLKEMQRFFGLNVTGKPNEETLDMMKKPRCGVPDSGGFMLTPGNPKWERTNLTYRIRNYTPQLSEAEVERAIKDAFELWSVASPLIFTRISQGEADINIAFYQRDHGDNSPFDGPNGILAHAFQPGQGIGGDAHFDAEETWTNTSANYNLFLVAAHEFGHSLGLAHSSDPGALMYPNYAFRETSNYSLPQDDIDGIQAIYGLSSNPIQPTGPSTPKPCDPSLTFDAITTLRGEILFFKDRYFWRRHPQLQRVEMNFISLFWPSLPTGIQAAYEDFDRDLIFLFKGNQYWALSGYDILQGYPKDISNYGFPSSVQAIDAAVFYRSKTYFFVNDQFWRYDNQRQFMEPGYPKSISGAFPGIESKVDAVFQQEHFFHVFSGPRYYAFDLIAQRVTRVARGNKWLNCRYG

For orientation: IC50 means the concentration at which inhibition is half-maximal. As for `CNC(=O)[C@H](Cc1c[nH]c2ccccc12)NC(=O)/C(=C/C(C)C)CC(=O)NO`, the IC50 in test [1] worked out at 0.0092 µM; in test [2], 0.01 µM; in test [3], 0.017 µM; at Interstitial collagenase, 0.018 µM.
Consider `CNC(=O)[C@H](Cc1c[nH]c2ccccc12)NC(=O)[C@@H](CC(=O)NO)CC(C)C` [ILOMASTAT], for which the half-maximal inhibitory concentration (IC50) in test [2] worked out at 0.0134 µM.
With `CNC(=O)[C@H](Cc1c[nH]c2ccccc12)NC(=O)/C(=C/CCc1ccccc1)CC(=O)NO`, the concentration for half-maximal inhibition (IC50) in test [1] was 0.28 µM; in test [2], 53.1 µM; in test [3], 0.045 µM; against Stromelysin-1 it was 1.92 µM; at Interstitial collagenase, 9.13 µM.
Regarding `C/C=C/C=C(\CC(=O)NO)C(=O)N[C@@H](Cc1c[nH]c2ccccc12)C(=O)NC`, the IC50 in test [1] worked out at 78.5 µM; in test [2] it was 0.913 µM; in test [3], 0.974 µM; against Stromelysin-1, 8.61 µM; against Interstitial collagenase, 0.984 µM.
`CNC(=O)[C@H](Cc1c[nH]c2ccccc12)NC(=O)/C(=C/C=C/c1ccccc1)CC(=O)NO`: the IC50 in test [1] was determined as 0.12 µM; in test [2], 2.49 µM; in test [3] it was 0.038 µM; at Stromelysin-1 it was 21 µM; against Interstitial collagenase, 1.24 µM.
Turning to `CCCCCC/C=C(\CC(=O)NO)C(=O)N[C@@H](Cc1c[nH]c2ccccc12)C(=O)NC`, the half-inhibitory concentration (IC50) was 0.123 µM in test [1]; 2.66 µM in test [2]; over 10 µM in test [3]; 0.101 µM on Neutrophil collagenase; over 10 µM against Stromelysin-1; 32 µM on Interstitial collagenase. Inhibition against Collagenase 3 was half-maximal at 0.122 µM (IC50).

The values above are taken from ChEMBL document CHEMBL1149586 (Bioorg Med Chem, 2007).
